Data as given in ChEMBL document CHEMBL4311947, “Discovery of Novel Naphthylphenylketone and Naphthylphenylamine Derivatives as Cell Division Cycle 25B (CDC25B) Phosphatase Inhibitors: Design, Synthesis, Inhibition Mechanism, and in Vitro Efficacy against Melanoma Cell Lines” (J Med Chem, 2019).
Active and inactive are the calls of the source. The rule behind the calls is not given here.

What was measured:
A-375 = assay: Induction of cell cycle arrest in human A375 cells assessed as increase in accumulation at subG1 phase at 10 uM after 16 hrs by propidium iodide staining based flow cytometric method; type: functional
Summary of the method: (§1)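 Seeded at 3×10^5 cells/well for 24 h at 37°C, then exposed to 10 µM inhibitor or 0.5% (v/v) DMSO for 8 or 16 h. Trypsin-harvested, fixed in cold 70% ethanol at -20°C for 1 h, stained 30 min at 4°C with 50 µg/mL PI in non-lysis solution. Phase distribution (sub-G1, G0/G1, S, G2/M) read by FACScan; triplicate experiments, mean ± SE.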

A2058 [1] = assay: Induction of cell cycle arrest in human A2058 cells assessed as increase in accumulation at G2/M phase at 10 uM after 16 hrs by propidium iodide staining based flow cytometric method; type: functional; summary of the method: as §1
A2058 [2] = assay: Induction of cell cycle arrest in human A2058 cells assessed as decrease in accumulation at G0/G1 phase at 10 uM after 16 hrs by propidium iodide staining based flow cytometric method; type: functional; summary of the method: as §1
hTERT-BJ = assay: Cytotoxicity against human BJ-5ta cells at 10 uM measured up to 72 hrs by MTT assay; type: cell-based
Summary of the method: (§2)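 Cells seeded at 4×10^4/well, treated 24 h after plating with inhibitor or 0.5% (v/v) DMSO vehicle for 24, 48 or 72 h. MTT added, 3 h at 37°C under 5% CO2, formazan solubilised, absorbance at 570 nm. Viability in arbitrary units, mean ± SE of at least three independent experiments versus control. Cells grown in DMEM/10% FBS at 37°C, 5% CO2; BJ-5ta cultured in 4:1 DMEM/Medium 199 with hygromycin B.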

A2058 [3] = assay: Inhibition of colony formation in human A2058 cells at 0.625 to 10 uM after 10 days by crystal violet staining based assay; type: functional, cell-based
Summary of the method: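 Seeded in duplicate at 4×10^2 cells/well; after 2–3 days treated with 0.5% (v/v) DMSO or 0.625–10 µM inhibitor for 10 days at 37°C. Stained 1 h with 1% crystal violet in 50% ethanol; colonies of ≥50 cells counted, expressed as percentage, mean ± SE of at least three experiments.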

A2058 [4] = assay: Cytotoxicity against human A2058 cells at 50 uM after 48 hrs by MTT assay; type: functional, cell-based; summary of the method: as §2
A2058 [5] = assay: Cytotoxicity against human A2058 cells at 50 uM after 24 hrs by MTT assay; type: functional, cell-based; summary of the method: as §2
[6] = target: T1, M-phase inducer phosphatase 2 (Homo sapiens) (UniProt P30305); assay: Inhibition of N-terminal His6-tagged human CDC25B (377 to 550 residues) expressed in Escherichia coli BL21(DE3) cells at 10 uM by spectrofluorimetric analysis
T1 sequence (whole entry): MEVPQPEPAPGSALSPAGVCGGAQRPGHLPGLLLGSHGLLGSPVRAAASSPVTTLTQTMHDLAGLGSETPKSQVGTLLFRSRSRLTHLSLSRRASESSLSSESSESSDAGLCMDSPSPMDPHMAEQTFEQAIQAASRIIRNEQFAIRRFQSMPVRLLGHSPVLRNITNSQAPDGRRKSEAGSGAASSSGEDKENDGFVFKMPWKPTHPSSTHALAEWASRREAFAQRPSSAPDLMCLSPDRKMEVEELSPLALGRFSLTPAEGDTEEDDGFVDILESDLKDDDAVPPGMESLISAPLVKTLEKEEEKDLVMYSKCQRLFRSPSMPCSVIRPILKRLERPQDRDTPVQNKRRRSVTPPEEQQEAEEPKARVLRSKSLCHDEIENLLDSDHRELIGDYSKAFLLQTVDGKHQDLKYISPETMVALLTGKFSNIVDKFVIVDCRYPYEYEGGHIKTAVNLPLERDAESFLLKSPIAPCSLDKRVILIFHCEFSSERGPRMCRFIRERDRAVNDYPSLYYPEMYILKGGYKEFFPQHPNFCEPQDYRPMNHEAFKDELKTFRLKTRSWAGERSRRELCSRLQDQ

[7] = target: T2, M-phase inducer phosphatase 1 (Homo sapiens, UniProt P30304); assay: Inhibition of N-terminal His6-tagged human CDC25A (336 to 508 residues) expressed in Escherichia coli BL21(DE3) cells using OMFP as substrate by double reciprocal Lineweaver-Burk plot analysis
T2 sequence (P30304 whole entry): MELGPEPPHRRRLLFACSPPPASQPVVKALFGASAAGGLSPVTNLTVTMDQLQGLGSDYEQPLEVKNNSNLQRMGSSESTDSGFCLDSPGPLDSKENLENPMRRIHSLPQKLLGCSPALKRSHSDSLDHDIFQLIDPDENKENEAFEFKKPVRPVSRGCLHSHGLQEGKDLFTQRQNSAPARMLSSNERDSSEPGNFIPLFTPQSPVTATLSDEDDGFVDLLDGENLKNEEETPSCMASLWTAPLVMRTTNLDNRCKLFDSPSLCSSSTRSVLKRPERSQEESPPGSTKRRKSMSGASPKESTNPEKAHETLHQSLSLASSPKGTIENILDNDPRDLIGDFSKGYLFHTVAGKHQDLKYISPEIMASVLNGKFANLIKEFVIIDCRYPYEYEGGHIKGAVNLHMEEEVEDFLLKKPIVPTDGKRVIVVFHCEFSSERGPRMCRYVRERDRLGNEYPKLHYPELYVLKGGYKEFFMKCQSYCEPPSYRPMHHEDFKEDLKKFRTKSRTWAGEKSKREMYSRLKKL
Summary of the method: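 Recombinant CDC25 form (15–25 nM) in 20 mM Tris-HCl pH 7.8, 0.5 mM TCEP, 1% (v/v) DMSO, with or without inhibitor. Reaction started with 0.5–25 µM OMFP; O-methylfluorescein formation followed continuously at 30°C (ex 485/em 530 nm). Initial rates (AU/min) analysed in Lineweaver-Burk plots for Vmax, KM and mechanism; Ki averaged from at least three independent experiments, only roughly estimated for mixed inhibition.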

[8] = target: T1, M-phase inducer phosphatase 2 (Homo sapiens); assay: Inhibition of CDC25B in human A375 cells assessed as increase in phosphorylated cdk1 level at 10 uM after 8 hrs by Western blot analysis; type: cell-based
Summary of the method: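 After 24 h at 3×10^5 cells, 8 h treatment with 10 µM inhibitor or 0.5% DMSO. Lysis in ice-cold modified RIPA with Na3VO4, NaF and protease inhibitors; Bradford-normalised equal protein on 12% SDS-PAGE. Rabbit polyclonal anti-p-Cdk1 overnight at 4°C, HRP secondary, ECL detection; β-actin loading control.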

CCOC(=O)c1cccc(Nc2cc(OC)cc3ccccc23)c1
Activity (A-375): Active | Activity (A2058 [1]): Active | Activity (A2058 [2]): Active | Activity (hTERT-BJ): Non-Toxic | inhibition (A2058 [3]): Active | Activity (A2058 [4]): Active | Activity (A2058 [5]): Active | inhibition [6]: inactive | Ki [7]: 3 µM | inhibition [8]: Active
